Laboratory results from publication PMC7658073 (Clinical Pharmacokinetics, 2020).
Like-named read-outs stand apart in the source and are kept apart here.

How the values were obtained:
[1] = biological target: T1, organic cation transporter 1 (Homo sapiens, UniProt O15245); test: Substrate properties towards OCT1; type: in vitro ADME
T1 sequence (O15245 1-554): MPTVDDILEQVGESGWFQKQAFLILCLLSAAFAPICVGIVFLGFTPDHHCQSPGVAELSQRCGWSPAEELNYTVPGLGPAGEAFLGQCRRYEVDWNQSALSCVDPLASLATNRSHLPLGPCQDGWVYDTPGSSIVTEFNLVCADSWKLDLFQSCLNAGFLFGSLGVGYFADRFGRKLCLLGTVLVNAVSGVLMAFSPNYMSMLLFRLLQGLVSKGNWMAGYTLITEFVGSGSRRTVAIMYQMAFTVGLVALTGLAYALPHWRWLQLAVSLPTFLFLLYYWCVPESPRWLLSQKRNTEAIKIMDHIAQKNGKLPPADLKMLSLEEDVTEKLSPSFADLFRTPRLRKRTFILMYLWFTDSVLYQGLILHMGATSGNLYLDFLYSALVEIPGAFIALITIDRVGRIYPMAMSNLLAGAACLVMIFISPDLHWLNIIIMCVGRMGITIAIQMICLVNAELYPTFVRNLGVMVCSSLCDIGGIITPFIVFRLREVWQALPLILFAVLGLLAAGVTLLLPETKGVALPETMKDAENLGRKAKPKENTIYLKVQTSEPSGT

[2] = Phase I DDI study with digoxin; type: in vivo, human; settings: with digoxin 0.375 mg QD vs vericiguat 10 mg alone, fed
[3] = cited from earlier work
[4] = Phase I DDI study with mefenamic acid; type: in vivo, human
[5] = Phase I DDI study with omeprazole and magnesium/aluminum hydroxide; type: in vivo, human
Procedure, shortened: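 Randomized, open-label, three-fold crossover in healthy men. Test compound 5 mg single oral dose given fasting: alone; with omeprazole 40 mg QD for 5 days (pre- and co-dosed); or with a single 10 mL magnesium hydroxide 600 mg/aluminum oxide 900 mg antacid.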

[6] = biological target: T2, UGT1A4 (Homo sapiens, UniProt P22310); test: Inhibitory potency towards UGT isoforms: UGT1A4; type: in vitro ADME
T2 sequence (P22310 29-534): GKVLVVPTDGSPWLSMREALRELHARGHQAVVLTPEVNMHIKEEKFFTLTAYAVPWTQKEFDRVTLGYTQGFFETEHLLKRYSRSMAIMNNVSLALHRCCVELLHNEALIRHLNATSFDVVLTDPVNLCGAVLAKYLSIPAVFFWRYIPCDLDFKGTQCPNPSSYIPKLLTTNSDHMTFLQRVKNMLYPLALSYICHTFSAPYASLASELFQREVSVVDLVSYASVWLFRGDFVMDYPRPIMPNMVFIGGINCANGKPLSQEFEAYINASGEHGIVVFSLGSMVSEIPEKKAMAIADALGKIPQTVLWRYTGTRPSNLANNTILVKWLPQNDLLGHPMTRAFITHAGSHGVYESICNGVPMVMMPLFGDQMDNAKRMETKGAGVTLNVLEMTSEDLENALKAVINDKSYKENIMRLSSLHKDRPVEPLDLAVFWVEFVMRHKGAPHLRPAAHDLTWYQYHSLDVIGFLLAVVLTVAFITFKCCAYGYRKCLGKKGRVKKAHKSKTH

[7] = test system: CYP1A2; test: CYP induction in cultured human hepatocytes: CYP1A2; type: in vitro ADME; settings: three donors, up to 10,000 μg/L (23.5 µM)
[8] = biological target: T3, OATP1B3 (Homo sapiens, UniProt Q9NPD5); test: Inhibitory potency towards OATP1B3; type: in vitro ADME
T3 sequence (Q9NPD5 1-702): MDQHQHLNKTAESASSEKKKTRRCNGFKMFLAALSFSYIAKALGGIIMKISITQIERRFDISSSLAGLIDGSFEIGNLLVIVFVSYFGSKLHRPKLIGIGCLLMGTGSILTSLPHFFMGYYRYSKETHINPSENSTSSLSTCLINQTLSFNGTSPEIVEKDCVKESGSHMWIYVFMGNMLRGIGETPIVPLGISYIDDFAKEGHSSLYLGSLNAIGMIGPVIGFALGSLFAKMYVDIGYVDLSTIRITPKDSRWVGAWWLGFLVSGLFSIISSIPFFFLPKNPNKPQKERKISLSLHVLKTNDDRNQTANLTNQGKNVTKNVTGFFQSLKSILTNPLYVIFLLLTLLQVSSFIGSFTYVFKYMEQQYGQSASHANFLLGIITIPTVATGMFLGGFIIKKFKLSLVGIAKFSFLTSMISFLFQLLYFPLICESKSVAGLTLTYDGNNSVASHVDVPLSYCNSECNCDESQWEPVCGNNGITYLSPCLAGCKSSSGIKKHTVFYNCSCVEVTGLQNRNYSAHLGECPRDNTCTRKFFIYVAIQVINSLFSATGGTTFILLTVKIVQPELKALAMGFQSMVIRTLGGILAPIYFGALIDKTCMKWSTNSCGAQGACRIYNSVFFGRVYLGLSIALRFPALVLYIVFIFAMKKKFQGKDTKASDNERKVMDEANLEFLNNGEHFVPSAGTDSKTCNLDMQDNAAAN

[9] = biological target: T4, UGT1A1 (Homo sapiens, UniProt P22309); test: Inhibitory potency towards UGT isoforms; type: in vitro ADME
T4 sequence (P22309 26-533): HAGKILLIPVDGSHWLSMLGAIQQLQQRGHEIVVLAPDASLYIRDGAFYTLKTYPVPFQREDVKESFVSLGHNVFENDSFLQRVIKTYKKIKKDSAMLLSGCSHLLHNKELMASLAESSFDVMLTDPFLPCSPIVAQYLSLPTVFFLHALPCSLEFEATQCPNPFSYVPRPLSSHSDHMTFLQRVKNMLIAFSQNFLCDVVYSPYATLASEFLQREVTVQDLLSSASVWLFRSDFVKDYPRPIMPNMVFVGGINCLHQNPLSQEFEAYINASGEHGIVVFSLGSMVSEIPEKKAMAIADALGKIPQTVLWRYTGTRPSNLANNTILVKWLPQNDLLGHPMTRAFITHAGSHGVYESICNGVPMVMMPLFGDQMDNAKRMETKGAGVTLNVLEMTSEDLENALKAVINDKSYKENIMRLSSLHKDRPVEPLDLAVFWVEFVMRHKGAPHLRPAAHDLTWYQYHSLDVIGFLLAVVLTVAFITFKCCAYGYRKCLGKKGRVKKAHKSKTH

[10] = with mefenamic acid vs vericiguat 2.5 mg SD alone, fed
[11] = pre- and co-administration of omeprazole vs vericiguat alone

Substrate of organic cation transporter 1 [1]: not a substrate | AUC of vericiguat, point estimate of treatment ratio [2]: 0.980 | Cmax of vericiguat, point estimate of treatment ratio [2]: 1.009 | Increase in AUC of vericiguat ([4]; inhibition of UGT1A9 by mefenamic acid): 20% | AUC of vericiguat, point estimate of treatment ratio [4, 10]: 1.197 | Cmax of vericiguat, point estimate of treatment ratio [4, 10]: 0.967 | Reduction in the bioavailability of vericiguat ([5]; co-administration in fasting conditions of omeprazole (40 mg once daily) and magnesium/aluminum hydroxide (600/900 mg) relative to vericiguat alone): about 30% | Reduction of AUC of vericiguat [5, 11]: 32% | Reduction of Cmax of vericiguat [5, 11]: 49% | Cmax of vericiguat, point estimate of treatment ratio ([5]; with omeprazole 40 mg QD vs vericiguat 5 mg SD alone, fasting): 0.504 | IC50 [6]: > 50 µM | Induction of CYP1A2 [7]: no significant induction | IC50 [8]: ~30 µM | IC50 [9]: > 50 µM
Structure (SMILES): COC(=O)Nc1c(N)nc(-c2nn(Cc3ccccc3F)c3ncc(F)cc23)nc1N [Vericiguat]
Increase in AUC after administration with food compared to without ([3]; vericiguat alone): approximately 44% | Increase in Cmax after administration with food compared to without ([3]; vericiguat alone): ~41% | Geometric coefficient of variation in AUC ([3]; with food): 19% | Oral bioavailability ([3]; with food): 93% | Geometric coefficient of variation in AUC ([3]; without food): 41%
